According to paper PMC5741288 (Pain Reports, 2016):

Test system: dermal blood flow (flare)
Assay: Topical capsaicin alone, flare response in anesthetized rats
Type: in vivo, Sprague Dawley rats
Summary of the method: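 Isoflurane-anaesthetised rats had clipped lower abdominal skin and an O-ring placed by a preliminary Doppler image. Capsaicin (0.1–3 mg) or vehicle (30% ethanol, Tween, sterile water) was pipetted into the ring. Dermal blood flow was scanned by laser Doppler imager every 15 min for 120 min. Change from baseline flux was computed every 15 min.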

In the case of `COc1cc(CNC(=O)CCCC/C=C/C(C)C)ccc1O` [Capsaicin], the Flare response (0.1 mg topical) is reported as “did not produce any increase in flare”, the Flare response (0.3 mg topical, peaked 30 minutes after application) is reported as “transient increase in flare” and the Flare response (1 mg topical, larger concentrations did not increase flare further) is reported as “greatest amount of flare”.
